Laboratory results taken from ChEMBL document CHEMBL3124841, “Discovery of vinyl sulfones as a novel class of neuroprotective agents toward Parkinson's disease therapy” (J Med Chem, 2014).

Columns and labels:
[1] = biological target: T1, Nuclear factor erythroid 2-related factor 2 (Mus musculus) (UniProt Q60795); test: Induction of Nrf2-dependent HO1 protein level in mouse BV-2 cells at 20 uM after 24 hrs by sandwich ELISA; type: cell-based
T1 sequence (whole entry): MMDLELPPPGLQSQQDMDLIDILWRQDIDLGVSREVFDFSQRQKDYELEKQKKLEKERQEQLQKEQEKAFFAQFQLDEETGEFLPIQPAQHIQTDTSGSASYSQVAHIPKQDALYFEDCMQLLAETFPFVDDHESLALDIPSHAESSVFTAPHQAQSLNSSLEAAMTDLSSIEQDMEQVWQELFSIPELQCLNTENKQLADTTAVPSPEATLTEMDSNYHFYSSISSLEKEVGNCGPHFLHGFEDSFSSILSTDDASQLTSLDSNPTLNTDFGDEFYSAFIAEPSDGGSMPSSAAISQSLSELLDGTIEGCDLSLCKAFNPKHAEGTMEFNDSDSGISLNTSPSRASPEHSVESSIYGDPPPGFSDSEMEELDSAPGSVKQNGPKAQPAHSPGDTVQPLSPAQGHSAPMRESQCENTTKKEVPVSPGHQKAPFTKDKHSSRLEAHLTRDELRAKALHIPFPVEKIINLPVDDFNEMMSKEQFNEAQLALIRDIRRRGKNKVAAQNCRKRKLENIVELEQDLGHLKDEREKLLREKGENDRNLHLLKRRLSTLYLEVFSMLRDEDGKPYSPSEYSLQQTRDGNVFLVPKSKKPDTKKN
How it was run: (§1)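 Murine BV-2 microglia in DMEM/10% FBS, 2.0 × 10⁴ cells per well, treated at 20 μM for 24 h in triplicate. Lysates in NP-40 Tris buffer (pH 8.0) diluted tenfold; HO-1 measured by sandwich ELISA with HRP-streptavidin and Amplex Red fluorescence (ex 530/em 590 nm). Expressed as % of 0.04% DMSO vehicle control ± SEM; sulforaphane 5 μM as reference.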

[2] = biological target: T1, Nuclear factor erythroid 2-related factor 2 (Mus musculus); test: Induction of Nrf2-dependent HO1 protein level in mouse BV-2 cells at 20 uM after 24 hrs by sandwich ELISA relative to control; type: cell-based; how it was run: as §1

Activity [1]	fold change (FC) [2]	SMILES
212%	2.1	COc1ccc(S(=O)(=O)/C=C/c2ccccc2OC(F)(F)F)cc1
133%	1.3	COc1ccc(/C=C/S(=O)(=O)c2ccc(OC)cc2)cc1
148%	1.5	COc1cccc(S(=O)(=O)/C=C/c2ccc(C(F)(F)F)cc2)c1
137%	–	O=S(=O)(/C=C/c1cccc(Cl)c1)c1ccc(F)cc1
242%	–	O=S(=O)(/C=C/c1ccccc1C(F)(F)F)c1ccc(Cl)cc1
251%	2.5	COc1cccc(S(=O)(=O)/C=C/c2ccccc2C(F)(F)F)c1
330%	3.3	COc1ccccc1S(=O)(=O)/C=C/c1ccc(Cl)cc1
203%	2	COc1ccc(S(=O)(=O)/C=C/c2cccc(F)c2)cc1
177%	1.8	COc1ccc(S(=O)(=O)/C=C/c2ccc(F)cc2)cc1
112%	–	O=S(=O)(/C=C/c1ccc(Cl)cc1)c1ccc(F)cc1
111%	1.1	COc1cccc(S(=O)(=O)/C=C/c2cccc(Cl)c2)c1
126%	1.2	COc1ccc(S(=O)(=O)/C=C/c2ccccc2OC)cc1
105%	–	O=S(=O)(/C=C/c1cccc(F)c1)c1ccc(Cl)cc1
148%	1.5	COc1cccc(S(=O)(=O)/C=C/c2ccccc2F)c1
125%	1.2	COc1ccc(S(=O)(=O)/C=C/c2cccc(Cl)c2)cc1
256%	2.6	COc1ccccc1S(=O)(=O)/C=C/c1cccc(C(F)(F)F)c1
357%	3.6	COc1ccccc1S(=O)(=O)/C=C/c1ccc(C(F)(F)F)cc1

Activity [1]	fold change (FC) [2]	SMILES
160%	1.6	COc1cccc(S(=O)(=O)/C=C/c2ccc(F)cc2)c1
155%	–	O=S(=O)(/C=C/c1ccc(C(F)(F)F)cc1)c1ccccc1
225%	–	O=S(=O)(/C=C/c1ccccc1Cl)c1ccc(F)cc1
158%	1.6	COc1ccc(S(=O)(=O)/C=C/c2ccccc2Cl)cc1
136%	1.4	COc1cccc(S(=O)(=O)/C=C/c2cccc(F)c2)c1
204%	–	COc1ccc(S(=O)(=O)/C=C/c2ccccc2C(F)(F)F)cc1OC
127%	–	O=S(=O)(/C=C/c1cccc(Cl)c1)c1ccc(Cl)cc1
245%	2.4	COc1ccccc1S(=O)(=O)/C=C/c1cccc(Cl)c1
169%	1.7	COc1ccc(S(=O)(=O)/C=C/c2ccc(Cl)cc2)cc1
259%	2.6	COc1ccccc1S(=O)(=O)/C=C/c1ccc(F)cc1
158%	–	O=S(=O)(/C=C/c1cccc(C(F)(F)F)c1)c1ccc(F)cc1
373%	3.7	COc1ccccc1S(=O)(=O)/C=C/c1ccccc1F
141%	1.4	COc1ccc(S(=O)(=O)/C=C/c2ccccc2N)cc1
193%	–	O=S(=O)(/C=C/c1ccccc1C(F)(F)F)c1ccccc1
125%	–	O=S(=O)(/C=C/c1ccc(C(F)(F)F)cc1)c1ccc(F)cc1
248%	–	O=S(=O)(/C=C/c1ccccc1C(F)(F)F)c1ccc(F)cc1

More lines, now with the values behind:

SMILES	Activity [1]	fold change (FC) [2]
COc1ccc(S(=O)(=O)/C=C/c2ccc(C(F)(F)F)cc2)cc1OC	119%	–
COc1cccc(S(=O)(=O)/C=C/c2ccc(Cl)cc2)c1	228%	2.3
COc1ccc(C(=O)/C=C/c2ccccc2C(F)(F)F)cc1	164%	–
COc1ccc(S(=O)(=O)/C=C/c2cccc(C(F)(F)F)c2)cc1	214%	2.1
O=S(=O)(/C=C/c1ccc(F)cc1)c1ccc(F)cc1	141%	–
O=S(=O)(/C=C/c1cccc(F)c1)c1ccc(F)cc1	177%	–
COc1ccccc1S(=O)(=O)/C=C/c1ccccc1C(F)(F)F	328%	3.3
COc1ccccc1S(=O)(=O)/C=C/c1cccc(F)c1	353%	3.5
COc1cccc(S(=O)(=O)/C=C/c2cccc(C(F)(F)F)c2)c1	204%	2
COc1ccc(S(=O)(=O)/C=C/c2ccc(C(F)(F)F)cc2)cc1	154%	1.5
O=S(=O)(/C=C/c1ccc(F)cc1)c1ccc(Cl)cc1	111%	–
O=S(=O)(/C=C/c1ccccc1F)c1ccc(F)cc1	241%	–
O=S(=O)(/C=C/c1ccccc1Cl)c1ccc(Cl)cc1	169%	–
O=S(=O)(/C=C/c1ccccc1F)c1ccc(Cl)cc1	107%	–
O=S(=O)(/C=C/c1ccc(C(F)(F)F)cc1)c1ccc(Cl)cc1	140%	–
O=S(=O)(/C=C/c1cccc(C(F)(F)F)c1)c1ccc(Cl)cc1	111%	–
O=S(=O)(/C=C/c1cccc(C(F)(F)F)c1)c1ccccc1	188%	–
COc1cccc(S(=O)(=O)/C=C/c2ccccc2Cl)c1	284%	2.8
O=S(=O)(/C=C/c1ccc(Cl)cc1)c1ccc(Cl)cc1	117%	–
COc1ccc(S(=O)(=O)/C=C/c2ccccc2F)cc1	174%	1.7
COc1ccc(S(=O)(=O)/C=C/c2cccc(OC)c2)cc1	146%	1.5
COc1ccc([S+]([O-])/C=C/c2ccccc2C(F)(F)F)cc1 (stereo not drawn)	134%	–
COc1ccc(S(=O)(=O)/C=C/c2ccccc2C(F)(F)F)cc1	258%	2.6
COc1ccc(S(=O)(=O)/C=C/c2cccc(C(F)(F)F)c2)cc1OC	153%	–
